Drawing on ChEMBL document CHEMBL4265927, “Systematic variation of the benzoylhydrazine moiety of the GluN2A selective NMDA receptor antagonist TCN-201” (Eur J Med Chem, 2018), this text covers inhibition, IC50 and Ratio for 19 compounds.

Type in all cases: cell-based
Assay [1] in a line: Negative allosteric modulation of GluN1a/GluN2B receptor (unknown origin) expressed in Xenopus laevis oocytes assessed as inhibition of (S)-glutamate/glycine-induced channel current at 10 uM at -70 mV holding potential by two electrode voltage clamp based electrophysiology assay. To be noted: Homo sapiens. The method in brief: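 For selectivity, oocytes received 0.8 ng GluN1a plus 0.8 ng GluN2B rat cRNA. TEVC was at room temperature in Mg2+-free Ba2+-Ringer, pH 7.4, with (S)-glutamate/glycine stimulation. Compounds were at 10 µM, giving 0.1% DMSO in the test solution. There were 4–5 oocytes per compound.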
In general terms: In two-electrode clamp one electrode senses voltage and the other passes current.

Assay [2] in a line: Negative allosteric modulation of GluN1a/GluN2A receptor (unknown origin) expressed in Xenopus laevis oocytes assessed as inhibition of (S)-glutamate/glycine-induced channel current at -70 mV holding potential in presence of 10 uM glycine by two electrode voltage clamp based electrophysiology assay. To be noted: Homo sapiens. In short, it runs like this:
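Rat wild-type GluN1a and GluN2A cRNA (0.8 ng each) injected into defolliculated oocytes. TEVC at room temperature in Mg2+-free Ba2+-Ringer (10 mM HEPES, 90 mM NaCl, 1 mM KCl, 1.5 mM BaCl2, pH 7.4). Compound was diluted from DMSO stock into (S)-glutamate/glycine agonist solution over a 1 nM–10 range. There were 5 oocytes per concentration. The logistic fit had minimal and maximal inhibition fixed at 0% and 100%.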

A short description of assay [3]: Negative allosteric modulation of GluN1a/GluN2A receptor (unknown origin) expressed in Xenopus laevis oocytes assessed as inhibition of (S)-glutamate/glycine-induced channel current at 200 nM at -70 mV holding potential in presence of 1 to 30 uM glycine by two electrode voltage clamp based electrophysiology assay. The conditions noted are these: Homo sapiens. The method in brief:
(§1)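 Oocytes co-injected with 0.8 ng each of rat GluN1a and GluN2A cRNA were recorded by TEVC at room temperature in Mg2+-free Ba2+-Ringer, pH 7.4. Compound was fixed at 200 nM. Currents were evoked by (S)-glutamate with glycine at 1, 3, 10 and 30. There were 3 oocytes per glycine level. Mean inhibition was fitted linearly (y = a + b*x) to give intercept and slope.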

Assay [4] is described as follows: Negative allosteric modulation of GluN1a/GluN2A receptor (unknown origin) expressed in Xenopus laevis oocytes assessed as inhibition of (S)-glutamate/glycine-induced channel current at 200 nM at -70 mV holding potential in presence of 1 to 10 uM glycine by two electrode voltage clamp based electrophysiology assay. To be noted: Homo sapiens. The method in brief:
as §1

Assay [5] can be described thus: Negative allosteric modulation of GluN1a/GluN2A receptor (unknown origin) expressed in Xenopus laevis oocytes assessed as inhibition of (S)-glutamate/glycine-induced channel current at 500 nM at -70 mV holding potential by two electrode voltage clamp based electrophysiology assay relative to control TCN-201. The conditions noted are these: Homo sapiens. In short, it runs like this: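 The screen ran on GluN1a/GluN2A oocytes (0.8 ng of each rat cRNA) by room-temperature TEVC in Mg2+-free Ba2+-Ringer, pH 7.4, with (S)-glutamate/glycine activation. Compounds were at 500 nM. Inhibition was normalized to that of the reference antagonist at 500 nM, tested in the same series of experiments. n is the number of independent oocytes.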

For assay [6], the species on record is Homo sapiens. The experiment in a line: Negative allosteric modulation of GluN1a/GluN2A receptor (unknown origin) expressed in Xenopus laevis oocytes assessed as inhibition of (S)-glutamate/glycine-induced channel current at 200 nM at -70 mV holding potential in presence of 1 to 3 uM glycine by two electrode voltage clamp based electrophysiology assay. The method in brief: as §1

The species named for assay [7] is Homo sapiens. The experiment in a line: Negative allosteric modulation of GluN1a/GluN2A receptor (unknown origin) expressed in Xenopus laevis oocytes assessed as inhibition of (S)-glutamate/glycine-induced channel current at 200 nM at -70 mV holding potential in presence of 30 uM glycine by two electrode voltage clamp based electrophysiology assay. In short, it runs like this:
as §1

The nature of assay [8]: Negative allosteric modulation of GluN1a/GluN2A receptor (unknown origin) expressed in Xenopus laevis oocytes assessed as inhibition of (S)-glutamate/glycine-induced channel current at -70 mV holding potential in presence of 3 uM glycine by two electrode voltage clamp based electrophysiology assay. The conditions noted are these: Homo sapiens.

The source made the active and inactive calls. The rule behind the calls is not given here.

One may read the IC50 as the point on the concentration scale where inhibition reaches its midpoint. With `O=C(NNC(=O)c1c[nH]c2ccccc12)c1ccc(CNS(=O)(=O)c2ccc(F)c(Cl)c2)cc1`, in assay [1], the inhibition result was “inactive”. In addition, in assay [2], the 50% inhibitory concentration (IC50) is 0.216 µM. The inhibition result in assay [3] and in assay [4] was “Active” in each case. For the same compound, the Ratio in assay [5] came out at 1.33.

As for `O=C(NNC(=O)c1ccc2ccccc2c1)c1ccc(CNS(=O)(=O)c2ccc(F)c(Cl)c2)cc1`, the Ratio in assay [5] is 0.44.

Regarding `O=C(Cc1ccccc1)NNC(=O)c1ccc(CNS(=O)(=O)c2ccc(F)c(Cl)c2)cc1`, the Ratio in assay [5] amounted to 0.64.

Take `O=C(NNCc1ccccc1)c1ccc(CNS(=O)(=O)c2ccc(F)c(Cl)c2)cc1`: the Ratio in assay [5] is 0.73.

With `O=C(NNC(=O)N1CCOCC1)c1ccc(CNS(=O)(=O)c2ccc(F)c(Cl)c2)cc1`, in assay [5], the Ratio came out at 0.52.

For the compound `O=C(NNC(=O)c1ccc[nH]1)c1ccc(CNS(=O)(=O)c2ccc(F)c(Cl)c2)cc1`, the Ratio in assay [5] turned out to be 1.2.

On to `O=C(NNC(=O)c1ccc(CNS(=O)(=O)c2cccc(Br)c2)cc1)c1ccccc1`, for which, in assay [2], the IC50 stood at 0.204 µM.

On to `O=C(NNC(=O)c1cc2ccccc2[nH]1)c1ccc(CNS(=O)(=O)c2ccc(F)c(Cl)c2)cc1`, for which the Ratio in assay [5] was found to be 1.28.

In the case of `O=C(O)CCC(=O)NNC(=O)c1ccc(CNS(=O)(=O)c2ccc(F)c(Cl)c2)cc1`, the Ratio in assay [5] is 0.3.

`O=C(NNC(=O)c1cccs1)c1ccc(CNS(=O)(=O)c2ccc(F)c(Cl)c2)cc1`: the inhibition result in assay [1] was “inactive”. Further, in assay [2], the IC50 worked out at 0.198 µM. Moreover, the inhibition entry in assay [3] and in assay [4] was “Active” throughout. In addition, in assay [5], the Ratio came out at 1.35.

Regarding `O=C(NNC(=O)c1ccco1)c1ccc(CNS(=O)(=O)c2ccc(F)c(Cl)c2)cc1`, the Ratio in assay [5] amounted to 1.1.

For `O=C(NNC(=O)c1ccc(CNS(=O)(=O)c2ccc(F)c(Cl)c2)cc1)c1ccccc1`, the inhibition entry (in assay [1]; in the assay listed under Homo sapiens [6]) was “inactive” throughout. In addition, in assay [2], the IC50 is 0.512 µM. Also, the inhibition entry (in assay [4]; in the assay listed under Homo sapiens [7]) was “Active” in each case.

Turning to `O=C(NNC(=O)c1cc2ccccc2s1)c1ccc(CNS(=O)(=O)c2ccc(F)c(Cl)c2)cc1`, the Ratio in assay [5] amounted to 0.58.

On to `O=S(=O)(NCc1ccc(-c2nnc(-c3ccccc3)o2)cc1)c1ccc(F)c(Cl)c1`, for which, in assay [5], the Ratio worked out at 0.31.

Consider `O=C(NNS(=O)(=O)c1ccccc1)c1ccc(CNS(=O)(=O)c2ccc(F)c(Cl)c2)cc1`, for which the Ratio in assay [5] was determined as 0.58.

Consider `CC(C(O)c1ccc(O)cc1)N1CCC(Cc2ccccc2)CC1` (configuration not stated), for which, in assay [1], the inhibition entry is “inactive”.

In the case of `O=C(NNC(=O)c1cccs1)c1ccc(CNS(=O)(=O)c2cccc(Br)c2)cc1`, in assay [1], the inhibition entry is “inactive”. In assay [2], the IC50 is 0.222 µM. The inhibition entry in assay [3] and in assay [4] was “Active” in each case.

Consider `Cc1ncc(CNC(=O)c2cnc(CNS(=O)(=O)c3ccc(F)c(F)c3)c(C)n2)s1`, for which the inhibition result (in assay [3]; in assay [4]; in the assay filed under Homo sapiens [7]) was “Active” in each case. Besides, the half-maximal inhibitory concentration (IC50) in assay [8] came out at 0.198 µM.

`O=C(NNC(=O)c1ccncn1)c1ccc(CNS(=O)(=O)c2ccc(F)c(Cl)c2)cc1`: the Ratio in assay [5] is 0.92.
